These results are taken from ChEMBL document CHEMBL4725463, “Vinyl Sulfone-Based Inhibitors of Nonstructural Protein 2 Block the Replication of Venezuelan Equine Encephalitis Virus” (ACS Med Chem Lett, 2020).

Broadly, the EC50 is the concentration that produces a half-maximal response. A word on the CC50: it is the concentration that lowers cell viability or growth by half. As usually defined, the inhibition is the change of the read-out against control, counted positive when it falls.

Series [1] deals with Venezuelan equine encephalitis virus. Kind of series: Antiviral activity against Venezuelan equine encephalitis virus TC-83 infected in mouse Neuro-2a cells pretreated with compound for 2 hrs followed by viral infection at MOI of 3.5 and measured after 7 hrs by immunostaining based confocal microscopic analysis. The following applies: strain TC-83, N2a. Type of series: functional, organism-based.

Series [2] in a line: Selectivity index, ratio of CC50 for cytotoxicity against mouse Neuro-2a cells to EC50 for antiviral activity against Venezuelan equine encephalitis virus TC-83 infected in mouse Neuro-2a cells. Type of series: toxicity, cell-based. The following applies: read-out: Ratio CC50/EC50.
Series [3] is described as follows: Cytotoxicity against mouse N2a cells. Type of series: cell-based.
For series [4], the system named is Venezuelan equine encephalitis virus. Kind of series: Antiviral activity against Venezuelan equine encephalitis virus TC-83 infected in human BE(2)-M17 cells pretreated with compound for 2 hrs followed by viral infection at MOI of 1.2 and measured after 7 hrs by immunostaining based confocal microscopic analysis. Type of series: functional, organism-based. The note with it: strain TC-83, SK-N-BE(2)-M17.

Series [5] in a line: Cytotoxicity against human SK-N-BE(2)-M17 cells. The class given is cell-based.
A short description of series [6]: Selectivity index, ratio of CC50 for cytotoxicity against human BE(2)-M17 cells to EC50 for antiviral activity against Venezuelan equine encephalitis virus TC-83 infected in human BE(2)-M17 cells. The class given is toxicity, cell-based. The note with it: read-out: Ratio CC50/EC50.
Series [7] can be described thus: Selectivity ratio of CC50 for cytotoxicity against green monkey VeroE6 cells to EC50 for antiviral activity against Venezuelan equine encephalitis virus IC-SH3 infected in VeroE6 cells. Type of series: toxicity, cell-based. The note with it: read-out: Ratio CC50/EC50.
The nature of series [8]: Selectivity ratio of CC50 for cytotoxicity against human HeLa cells to EC50 for antiviral activity against Venezuelan equine encephalitis virus IC-SH3 infected in HeLa cells. Type of series: toxicity, cell-based. The note with it: read-out: Ratio CC50/EC50.
Series [9] relates to Venezuelan equine encephalitis virus. Kind of series: Antiviral activity against Venezuelan equine encephalitis virus IC-SH3 infected in HeLa cells pretreated with compound for 2 hrs followed by viral infection at MOI of 0.1 and measured after 20 hrs by immunostaining based confocal microscopic analysis. The class given is functional, organism-based.
Series [10] is described as follows: Cytotoxicity against green monkey Vero C1008 cells. The class given is cell-based. The following applies: chlorocebus sabaeus.
In series [11] the test system is Venezuelan equine encephalitis virus. Kind of series: Antiviral activity against Venezuelan equine encephalitis virus IC-SH3 infected in VeroE6 cells pretreated with compound for 2 hrs followed by viral infection at MOI of 0.01 and measured after 20 hrs by immunostaining based confocal microscopic analysis. Type of series: functional, organism-based. The note with it: IC-SH3, Vero C1008.

The nature of series [12]: Cytotoxicity against human HeLa cells. The class given is cell-based.
Series [13] has as its target Polyprotein P1234 (Venezuelan equine encephalitis virus) (UniProt P27282). Kind of series: Inhibition of recombinant VEEV nsP2 expressed in Escherichia coli BL21(DE3) using V12 as substrate at 20 uM after 24 hrs by discontinuous gel assay relative to control. A digest of the protocol:
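VEEV nsP2 (1 μM) was exposed to compound at 20 μM in the presence of 10 μM V12 CFP-YFP FRET substrate. Protease inactivation was judged by cleavage of V12.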

Series [14] shares this target. The series can be described thus: Inhibition of recombinant VEEV nsP2 expressed in Escherichia coli BL21(DE3) using V12 as substrate at 0.9 uM after 24 hrs by discontinuous gel assay relative to control. A digest of the protocol: (§1)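 Recombinant tag-free VEEV nsP2 (1 μM) was incubated with the V12 CFP-YFP FRET substrate (10 μM) and compound in 50 mM HEPES pH 7.4 for 24 h at room temperature. Compound was tested at 3.6 to 0.03 μM in 2-fold steps. Uncut and cleaved V12 were resolved on gel, and percentage inhibition was estimated at 0.9 μM.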

Series [15] shares this target. Kind of series: Inhibition of recombinant VEEV nsP2 expressed in Escherichia coli BL21(DE3) using V12 as substrate after 24 hrs by discontinuous gel assay. A digest of the protocol:
as §1

Series [16] in a line: Selectivity index, ratio of CC50 for cytotoxicity against mouse cortical neurons to EC50 for antiviral activity against Venezuelan equine encephalitis virus TC-83 infected in mouse cortical neurons. Type of series: toxicity. The following applies: read-out: Ratio CC50/EC50.
For series [17], the system named is Venezuelan equine encephalitis virus. The series can be described thus: Antiviral activity against Venezuelan equine encephalitis virus Trinidad infected in HeLa cells at MOI of 0.1 after 20 hrs by immunostaining based confocal microscopic analysis. The class given is functional, organism-based.
Series [18] is described as follows: Cytotoxicity against mouse cortical neurons. Type of series: cell-based, Cortical neurone.
Series [19] has as its system Venezuelan equine encephalitis virus. Kind of series: Antiviral activity against Venezuelan equine encephalitis virus Trinidad infected in Vero cells at MOI of 0.01 after 20 hrs by immunostaining based confocal microscopic analysis. The class given is functional, organism-based.
Series [20] is described as follows: Selectivity index, ratio of CC50 for cytotoxicity against african green monkey Vero cells to EC50 for antiviral activity against Venezuelan equine encephalitis virus Trinidad infected in Vero cells. The following applies: read-out: Ratio CC50/EC50. The class given is toxicity, cell-based.
For series [21], the system named is Venezuelan equine encephalitis virus. The series can be described thus: Antiviral activity against Venezuelan equine encephalitis virus TC-83 infected in mouse cortical neurons at MOI of 0.04 after 20 hrs by immunostaining based confocal microscopic analysis. Type of series: functional, organism-based, Cortical neuron. The following applies: strain TC-83, Cortical neurone.

Series [22] is described as follows: Selectivity index, ratio of CC50 for cytotoxicity against human HeLa cells to EC50 for antiviral activity against Venezuelan equine encephalitis virus Trinidad infected in HeLa cells. The note with it: read-out: Ratio CC50/EC50. The class given is toxicity, cell-based.
Series [23] in a line: Cytotoxicity against green monkey Vero cells. Type of series: cell-based. The note with it: chlorocebus sabaeus.

Polyprotein P1234 (Venezuelan equine encephalitis virus), sequence (P27282 whole entry): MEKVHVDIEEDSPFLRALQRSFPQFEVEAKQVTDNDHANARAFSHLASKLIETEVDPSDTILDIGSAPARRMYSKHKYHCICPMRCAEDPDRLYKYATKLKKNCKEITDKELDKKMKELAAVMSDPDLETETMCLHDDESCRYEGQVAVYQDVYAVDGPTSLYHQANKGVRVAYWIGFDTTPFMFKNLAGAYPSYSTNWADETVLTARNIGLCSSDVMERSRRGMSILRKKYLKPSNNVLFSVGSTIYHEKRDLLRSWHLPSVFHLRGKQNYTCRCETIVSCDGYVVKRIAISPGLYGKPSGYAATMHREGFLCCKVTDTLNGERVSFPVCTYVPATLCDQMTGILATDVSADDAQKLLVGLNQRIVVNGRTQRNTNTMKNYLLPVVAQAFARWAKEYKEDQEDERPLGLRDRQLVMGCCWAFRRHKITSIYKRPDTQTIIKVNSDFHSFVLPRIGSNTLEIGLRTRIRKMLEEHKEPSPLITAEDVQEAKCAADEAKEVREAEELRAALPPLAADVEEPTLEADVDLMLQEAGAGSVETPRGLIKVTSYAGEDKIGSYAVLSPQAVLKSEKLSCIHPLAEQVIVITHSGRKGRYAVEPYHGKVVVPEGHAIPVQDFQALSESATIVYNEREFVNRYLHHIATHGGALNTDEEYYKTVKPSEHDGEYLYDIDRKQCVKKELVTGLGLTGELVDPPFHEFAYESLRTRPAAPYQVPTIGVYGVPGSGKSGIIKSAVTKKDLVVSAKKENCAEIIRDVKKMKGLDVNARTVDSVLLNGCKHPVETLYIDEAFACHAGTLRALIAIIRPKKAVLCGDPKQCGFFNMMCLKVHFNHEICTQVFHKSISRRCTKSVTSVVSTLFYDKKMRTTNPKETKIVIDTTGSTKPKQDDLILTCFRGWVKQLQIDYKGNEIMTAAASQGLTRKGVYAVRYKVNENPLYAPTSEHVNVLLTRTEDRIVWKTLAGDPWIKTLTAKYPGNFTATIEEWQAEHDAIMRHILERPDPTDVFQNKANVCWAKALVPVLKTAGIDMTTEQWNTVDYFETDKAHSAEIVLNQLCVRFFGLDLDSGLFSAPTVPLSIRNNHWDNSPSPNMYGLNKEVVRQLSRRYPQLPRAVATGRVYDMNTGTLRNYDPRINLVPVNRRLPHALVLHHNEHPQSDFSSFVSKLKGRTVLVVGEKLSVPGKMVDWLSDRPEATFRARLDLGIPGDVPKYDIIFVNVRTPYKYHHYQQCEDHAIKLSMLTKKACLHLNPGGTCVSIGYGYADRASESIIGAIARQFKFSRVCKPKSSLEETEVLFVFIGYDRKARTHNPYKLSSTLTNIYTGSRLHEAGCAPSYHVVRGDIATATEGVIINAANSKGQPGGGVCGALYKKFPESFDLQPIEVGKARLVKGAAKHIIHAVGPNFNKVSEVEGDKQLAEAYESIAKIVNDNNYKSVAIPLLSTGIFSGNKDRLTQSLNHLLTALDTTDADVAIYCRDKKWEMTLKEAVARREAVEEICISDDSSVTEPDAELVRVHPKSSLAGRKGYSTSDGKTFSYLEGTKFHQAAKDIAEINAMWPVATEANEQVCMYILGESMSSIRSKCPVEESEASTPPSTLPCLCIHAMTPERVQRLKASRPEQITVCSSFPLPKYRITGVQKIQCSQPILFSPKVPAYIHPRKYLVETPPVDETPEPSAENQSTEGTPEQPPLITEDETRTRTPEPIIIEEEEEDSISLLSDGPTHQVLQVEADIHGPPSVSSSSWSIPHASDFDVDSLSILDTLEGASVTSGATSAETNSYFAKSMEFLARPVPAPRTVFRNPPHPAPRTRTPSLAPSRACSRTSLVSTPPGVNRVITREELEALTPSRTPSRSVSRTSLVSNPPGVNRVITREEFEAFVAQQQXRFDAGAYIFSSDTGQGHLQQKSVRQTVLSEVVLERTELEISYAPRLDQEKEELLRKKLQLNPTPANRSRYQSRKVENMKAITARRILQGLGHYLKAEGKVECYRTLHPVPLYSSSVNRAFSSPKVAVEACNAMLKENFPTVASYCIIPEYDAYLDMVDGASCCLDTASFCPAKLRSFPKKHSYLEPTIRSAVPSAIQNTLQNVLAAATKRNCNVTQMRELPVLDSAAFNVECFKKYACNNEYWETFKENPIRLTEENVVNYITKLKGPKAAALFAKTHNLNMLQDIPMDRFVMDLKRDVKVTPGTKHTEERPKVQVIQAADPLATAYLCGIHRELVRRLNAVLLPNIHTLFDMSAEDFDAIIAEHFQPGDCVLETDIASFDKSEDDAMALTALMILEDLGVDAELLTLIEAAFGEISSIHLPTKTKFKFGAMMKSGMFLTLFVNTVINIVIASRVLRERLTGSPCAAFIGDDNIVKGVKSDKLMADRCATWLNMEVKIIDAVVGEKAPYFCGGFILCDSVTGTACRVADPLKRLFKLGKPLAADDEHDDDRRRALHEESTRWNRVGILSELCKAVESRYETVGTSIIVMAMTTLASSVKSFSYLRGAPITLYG

On to `CC1=CC(C)(C)Nc2c(C(=O)N[C@H](/C=C/S(C)(=O)=O)Cc3ccccc3)cccc21`, for which the EC50 in [1] came out at 13 µM; in series [4] it was 17 µM. Besides, the selectivity ratio was above 4 in [2] and above 2 in series [6]. The half-maximal cytotoxic concentration (CC50) was above 50 µM in series [3] and above 38 µM in series [5].
Turning to `O=C(N[C@H](/C=C/S(=O)(=O)c1ccccc1)Cc1ccccc1)c1cccc2cccnc12`, the EC50 was determined as 19 µM in series [1] and 17 µM in [4]. Besides, the selectivity ratio was above 2 in series [2] and 1 in series [6]. Also, the results for the cytotoxic concentration (CC50) in series [3] and in [5] were 46 µM and 16 µM, respectively.
As to `COC(=O)/C=C/CNC(=O)c1cccc2c1NC(C)(C)C=C2C`, the selectivity ratio in series [7] is above 5; in [8], above 55; in series [6] it was 1.5. Besides, the EC50 in series [1] was above 25 µM; in series [4], 4.5 µM; in series [9] it was 0.6 µM; in series [11] it was 6.5 µM. Further, the results for the CC50 in [5], in series [10] and in series [12] were 18.1 µM, 6.7 µM and above 30 µM, respectively.
Regarding `COC(=O)CCCNC(=O)c1cc(C)cc2c1NC(C)(C)C=C2C`, the EC50 in series [9] and in series [11] was above 30 µM in each case. In addition, the CC50 in series [10] and in series [12] was above 30 µM throughout.
Regarding `COC(=O)/C=C/CNC(=O)c1c[nH]c2ccc(Br)cc12`, the values for the 50% effective concentration (EC50) in series [1] and in series [4] were 11 µM and 3 µM, respectively. Moreover, the selectivity ratio was above 2 in series [2] and 4 in [6]. Besides, the CC50 in series [3] was above 25 µM; in [5] it was 12 µM.
Take `C[C@@H]1CC(C)(C)Nc2c(C(=O)N[C@@H](C)/C=C/S(C)(=O)=O)cccc21`: the figures for the EC50 in series [1] and in series [4] were 3.7 µM and 3.3 µM, respectively. Moreover, the selectivity ratio in [2] was above 7; in series [6] it was above 7.5. For the same molecule, the CC50 in series [3] and in series [5] was above 25 µM each time. Besides, the results for the inhibition in series [13], in series [14] and in series [15] were 100%, 71% and “Dose-dependent effect”, respectively.
As to `CC1=CC(C)(C)Nc2c(C(=O)NC/C=C/S(C)(=O)=O)cccc21`, the selectivity ratio in [16] is above 4; in series [2], above 5; in series [20], 7; in series [6], above 9; in series [22], above 22. In addition, the EC50 came out at 1.4 µM in series [17]; 5 µM in series [1]; 5 µM in series [19]; 2 µM in series [4]; 6 µM in [21]. The CC50 in series [3] was 27 µM; in series [18] it was above 25 µM; in series [5] it was 19.6 µM; in [23], 30 µM.
For the molecule `COC(=O)/C=C/CNC(=O)c1cc(C)cc2c1NC(C)(C)C=C2C`, the results for the selectivity ratio in series [7] and in [8] were above 3.5 and above 4, respectively. The values for the EC50 in series [9] and in series [11] were 8.7 µM and 8.6 µM, respectively. The CC50 in [10] and in series [12] was above 30 µM each time.
On to `COC(=O)/C=C/CNC(=O)c1cccc2c1NCCC2`, for which the selectivity ratio in series [8] was above 2. Besides, the EC50 in series [9] was 18 µM; in series [11] it was above 30 µM. Also, the CC50 in [10] and in series [12] was above 30 µM each time.
In the case of `COC(=O)/C=C/CNC(=O)c1cccc2c1NC(C)(C)C[C@H]2C`, the selectivity ratio in series [7] was above 4; in series [8] it was above 26; in series [2] it was above 1. In addition, the EC50 was 22 µM in series [1], above 25 µM in [4], 1.2 µM in series [9] and 8.2 µM in series [11]. Also, the CC50 in [3] is above 25 µM; in [5], 11 µM; in [10] it was above 30 µM; in series [12], above 30 µM.
`C[C@@H]1CC(C)(C)Nc2c(C(=O)NC/C=C/S(C)(=O)=O)cccc21`: the selectivity ratio was 6 in series [16]; above 12 in series [2]; above 12 in series [20]; above 18 in [6]; above 19 in series [22]. In addition, the EC50 worked out at 1.6 µM in [17]; 2 µM in series [1]; 2.4 µM in series [19]; 1.4 µM in [4]; 8 µM in [21]. Besides, the CC50 was above 25 µM in series [3], 48 µM in series [18], above 25 µM in series [5] and 30 µM in series [23]. Moreover, the results for the inhibition in series [13], in series [14] and in [15] were 100%, 39% and “Dose-dependent effect”, respectively.
`COC(=O)CCCNC(=O)c1cccc2c1NC(C)(C)C[C@H]2C`: the EC50 in series [9] and in series [11] was above 30 µM in each case. The half-maximal cytotoxic concentration (CC50) in series [10] and in series [12] was above 30 µM in each case.
Take `COC(=O)CCCNC(=O)c1cccc2c1NCCC2`: the EC50 in series [9] and in [11] was above 30 µM each time. Besides, the half-maximal cytotoxic concentration (CC50) in series [10] and in series [12] was above 30 µM throughout.
On to `C[C@@H]1CC(C)(C)Nc2c(C(=O)N[C@H](/C=C/S(C)(=O)=O)Cc3ccccc3)cccc21`, for which the values for the EC50 in series [1] and in [4] were 13 µM and 9.3 µM, respectively. In addition, the selectivity ratio in [2] is above 4; in [6], above 5.4. Moreover, the CC50 in series [3] and in [5] was above 50 µM each time.
Turning to `CN1CCN(C)/C(=N\c2ccc([N+](=O)[O-])cc2C(=O)Nc2ccccc2)C1`, the values for the EC50 in series [1] and in series [4] were 0.02 µM and 0.01 µM, respectively. The results for the selectivity ratio in series [2] and in [6] were above 125 and above 250, respectively. Also, the CC50 in series [3] was above 2.5 µM; in series [5], above 2.25 µM.
As for `CC1=CC(C)(C)Nc2c(C(=O)N[C@@H](C)/C=C/S(C)(=O)=O)cccc21`, the selectivity ratio was above 9.7 in [16], above 7.3 in [2] and above 5 in [6]. The EC50 in series [1] stood at 3.4 µM; in [4] it was 4.5 µM; in [21] it was 2.7 µM. The CC50 in series [3], in [18] and in series [5] was above 25 µM throughout. Further, the inhibition in series [13] was 100%; in series [14] it was 59%; in [15], “Dose-dependent effect”.
With `COC(=O)CCCNC(=O)c1cccc2c1NC(C)(C)C=C2C`, the EC50 in series [9] and in series [11] was above 30 µM throughout. Moreover, the CC50 in [10] and in series [12] was above 30 µM each time.
